From ChEMBL document CHEMBL4350954, “Identification of Thienopyrimidine Scaffold as an Inhibitor of the ABC Transport Protein ABCC1 (MRP1) and Related Transporters Using a Combined Virtual Screening Approach” (J Med Chem, 2019)

Key:
[1] = target: T1, ATP-dependent translocase ABCB1 (Homo sapiens, UniProt P08183); test: (§1) Reversal of ABCB1 (unknown origin)-mediated multidrug resistance in MDCK2 cells co-expressing MDR1 (unknown origin) assessed as resistance factor by measuring [GI50(resistant cell line without or with compound)/ GI50(sensitive cell line)] at 10 uM incubated for 72 hrs by MTT assay (reference value: 17); assay type: cell-based
T1 sequence (P08183 whole entry): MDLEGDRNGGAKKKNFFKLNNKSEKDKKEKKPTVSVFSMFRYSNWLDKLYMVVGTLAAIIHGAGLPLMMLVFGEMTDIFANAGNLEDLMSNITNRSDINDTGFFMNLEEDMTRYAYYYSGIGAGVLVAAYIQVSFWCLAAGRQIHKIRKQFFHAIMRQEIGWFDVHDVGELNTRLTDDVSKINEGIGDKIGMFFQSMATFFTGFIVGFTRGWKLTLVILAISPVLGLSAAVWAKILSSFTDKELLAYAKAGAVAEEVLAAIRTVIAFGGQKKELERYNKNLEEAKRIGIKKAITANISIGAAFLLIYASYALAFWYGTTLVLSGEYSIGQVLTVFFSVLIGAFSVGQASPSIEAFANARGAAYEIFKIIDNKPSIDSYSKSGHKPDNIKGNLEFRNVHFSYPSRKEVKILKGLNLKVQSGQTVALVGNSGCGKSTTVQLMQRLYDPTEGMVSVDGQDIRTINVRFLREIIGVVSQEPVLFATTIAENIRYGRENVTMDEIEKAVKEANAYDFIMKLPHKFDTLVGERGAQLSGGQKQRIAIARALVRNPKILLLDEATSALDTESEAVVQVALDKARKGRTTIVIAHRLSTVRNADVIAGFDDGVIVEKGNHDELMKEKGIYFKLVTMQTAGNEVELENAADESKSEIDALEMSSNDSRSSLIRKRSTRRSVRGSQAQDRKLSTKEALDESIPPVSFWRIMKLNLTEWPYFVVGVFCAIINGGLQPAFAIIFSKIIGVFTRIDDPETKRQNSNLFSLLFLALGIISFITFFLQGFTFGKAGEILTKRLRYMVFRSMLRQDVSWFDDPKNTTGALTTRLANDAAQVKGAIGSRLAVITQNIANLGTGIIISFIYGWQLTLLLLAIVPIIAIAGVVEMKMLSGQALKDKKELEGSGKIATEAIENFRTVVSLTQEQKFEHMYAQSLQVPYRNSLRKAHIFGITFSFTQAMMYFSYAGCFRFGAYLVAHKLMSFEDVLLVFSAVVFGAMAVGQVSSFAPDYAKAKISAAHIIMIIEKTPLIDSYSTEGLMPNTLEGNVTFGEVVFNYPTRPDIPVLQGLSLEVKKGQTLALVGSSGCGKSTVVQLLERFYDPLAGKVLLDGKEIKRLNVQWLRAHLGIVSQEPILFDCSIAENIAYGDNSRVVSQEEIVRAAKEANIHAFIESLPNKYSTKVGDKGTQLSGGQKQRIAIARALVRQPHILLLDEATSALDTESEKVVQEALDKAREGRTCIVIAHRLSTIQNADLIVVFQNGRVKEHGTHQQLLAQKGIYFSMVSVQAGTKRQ
How it was run: (§2)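 MDR reversal assay with daunorubicin at 10 nM–10 µM, alone or with test compound at 0.5, 1, 5 or 10 µM. Resistant cells were ABCB1-overexpressing A2780/ADR or MDCK II MDR1, with sensitive A2780 or MDCK II cells as comparators. Resistance factor = resistant GI50 / sensitive GI50. EC50 was derived from resistance factors versus modulator concentration. Values are from ≥3 experiments in duplicate ± SEM.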

[2] = target: T1, ATP-dependent translocase ABCB1; test: Inhibition of ABCB1 in human A2780/ADR cells preincubated for 30 mins followed by calcein AM addition and measured at 60 secs time interval by fluorescence assay; assay type: cell-based
[3] = target: T1, ATP-dependent translocase ABCB1; test: Competitive inhibition of ABCB1-mediated calcein-AM transport in human A2780/ADR cells at 0.056 to 0.316 uM by Lineweaver-Burk plot analysis; assay type: cell-based
How it was run: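 Kinetic study of calcein AM transport by Lineweaver-Burk analysis. ABCC1 was studied in H69AR cells with calcein AM at 0.25, 0.3, 0.45, 0.6 and 0.8 µM and inhibitor at 0.316, 0.562, 1.00 and 1.78 µM plus a zero control. ABCB1 was studied in A2780/ADR cells with calcein AM at 0.2–0.8 µM and inhibitor at 0.056, 0.100, 0.178 and 0.316 µM plus a zero control.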

[4] = Growth inhibition of human A2780 cells incubated for 72 hrs by MTT assay; assay type: cell-based
How it was run: (§3)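 MTT-based cytotoxicity assay giving GI50 of the compound alone in each listed parental, selected or transfected cell line.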

[5] = target: T1, ATP-dependent translocase ABCB1; test: as §1, with “0.5” for “10”; assay type: cell-based; how it was run: as §2
[6] = target: T2, Broad substrate specificity ATP-binding cassette transporter ABCG2 (Homo sapiens, UniProt Q9UNQ0); test: Inhibition of ABCG2 (unknown origin) expressed in MDCK2 cells co-expressing BCRP (unknown origin) assessed as effect on pheophorbide A accumulation pre-incubated for 20 mins followed by pheophorbide A addition and measured after 120 mins by flow cytometric analysis; assay type: cell-based
T2 sequence (Q9UNQ0 whole entry): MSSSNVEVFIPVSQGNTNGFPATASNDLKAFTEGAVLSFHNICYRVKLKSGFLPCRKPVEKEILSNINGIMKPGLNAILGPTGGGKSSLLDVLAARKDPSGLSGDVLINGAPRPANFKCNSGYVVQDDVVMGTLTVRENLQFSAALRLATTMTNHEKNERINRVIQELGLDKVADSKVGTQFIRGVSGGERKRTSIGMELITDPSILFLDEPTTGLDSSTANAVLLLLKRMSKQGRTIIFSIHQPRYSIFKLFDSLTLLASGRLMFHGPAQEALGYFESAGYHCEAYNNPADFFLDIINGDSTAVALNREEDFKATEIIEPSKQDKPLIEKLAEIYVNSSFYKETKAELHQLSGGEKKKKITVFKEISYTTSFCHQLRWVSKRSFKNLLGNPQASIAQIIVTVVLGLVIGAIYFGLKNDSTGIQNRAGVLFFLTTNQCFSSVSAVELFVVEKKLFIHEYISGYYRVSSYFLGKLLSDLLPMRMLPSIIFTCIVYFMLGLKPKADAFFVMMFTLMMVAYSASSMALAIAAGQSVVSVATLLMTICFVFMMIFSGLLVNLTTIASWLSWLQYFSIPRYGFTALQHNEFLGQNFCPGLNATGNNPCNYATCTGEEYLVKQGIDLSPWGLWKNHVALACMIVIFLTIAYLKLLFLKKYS
How it was run: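 Pheophorbide A accumulation assay in ABCG2-transfected MDCK II BCRP cells. Ko143 at 10 µM set 100% and no compound set 0%. Screening was at 10 µM; compounds reaching >20% (+SEM) got IC50 curves constrained to the Ko143 maximum at 10 µM. Values are reported as mean ± SEM.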

[7] = target: T1, ATP-dependent translocase ABCB1; test: Reversal of ABCB1-mediated multidrug resistance in human A2780/ADR cells assessed as resistance factor by measuring [GI50(resistant cell line without or with compound)/ GI50(sensitive cell line)] at 0.5 uM incubated for 72 hrs by MTT assay (reference value: 49); assay type: cell-based; how it was run: as §2
[8] = Growth inhibition of MDCK2 cells co-expressing MDR1 (unknown origin) incubated for 72 hrs by MTT assay; assay type: ADME, cell-based, Canis lupus familiaris, MDCK-II; details: dog; how it was run: as §3
[9] = Growth inhibition of human MCF7/MX cells incubated for 72 hrs by MTT assay; how it was run: as §3
[10] = Growth inhibition of MDCK2 cells incubated for 72 hrs by MTT assay; assay type: cell-based, Canis lupus familiaris, MDCK-II; details: dog; how it was run: as §3
[11] = target: T2, Broad substrate specificity ATP-binding cassette transporter ABCG2; test: as §1, with “ABCG2” for “ABCB1”, “BCRP” for “MDR1”, “5” for “10”, “27)” for “17)”; assay type: cell-based
[12] = target: T1, ATP-dependent translocase ABCB1; test: Reversal of ABCB1-mediated multidrug resistance in human A2780/ADR cells assessed as resistance factor by measuring [GI50(resistant cell line without or with compound)/ GI50(sensitive cell line)] at 10 uM incubated for 72 hrs by MTT assay (reference value: 49); assay type: cell-based; how it was run: as §2
[13] = target: T1, ATP-dependent translocase ABCB1; test: Reversal of ABCB1-mediated multidrug resistance in human A2780/ADR cells assessed as resistance factor by measuring [GI50(resistant cell line without or with compound)/ GI50(sensitive cell line)] at 1 uM incubated for 72 hrs by MTT assay (reference value: 49); assay type: cell-based; how it was run: as §2
[14] = Growth inhibition of MDCK2 cells co-expressing MRP1 (unknown origin) incubated for 72 hrs by MTT assay; assay type: cell-based, Canis lupus familiaris, MDCK-II; details: dog; how it was run: as §3
[15] = Growth inhibition of human MCF7 cells incubated for 72 hrs by MTT assay; assay type: cell-based; how it was run: as §3
[16] = target: T2, Broad substrate specificity ATP-binding cassette transporter ABCG2; test: Non-competitive inhibition of ABCG2 (unknown origin)-mediated pheophorbide A transport in MDCK2 cells co-expressing BCRP (unknown origin) at 0.178 to 1 uM by Lineweaver-Burk plot analysis; assay type: cell-based
How it was run: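 Lineweaver-Burk kinetics of ABCG2-mediated pheophorbide A transport in transfected MDCK II BCRP cells. Pheophorbide A was used at 0.5, 0.6, 0.8, 1.0 and 1.5 µM. Inhibitor was used at 0.178, 0.316, 0.562 and 1.00 µM, with a zero-inhibitor control.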

[17] = Growth inhibition of human A2780/ADR cells incubated for 72 hrs by MTT assay; assay type: cell-based; how it was run: as §3
[18] = target: T1, ATP-dependent translocase ABCB1; test: as §1, with “1” for “10”; assay type: cell-based; how it was run: as §2
ABCB1 (P-gp) = ABCB1 (P-gp) (Homo sapiens, UniProt P08183); test: Inhibition of ABCB1 in human A2780/ADR cells at 10 uM preincubated for 30 mins followed by calcein AM addition and measured at 60 secs time interval by fluorescence assay relative to cyclosporine A; assay type: cell-based; details: probe calcein AM
ABCB1 (P-gp), sequence (P08183 whole entry): as the sequence (P08183 whole entry) above

[19] = target: T2, Broad substrate specificity ATP-binding cassette transporter ABCG2; test: Reversal of ABCG2-mediated multidrug resistance in human MCF-7/MX cells assessed as resistance factor by measuring [GI50(resistant cell line without or with compound)/ GI50(sensitive cell line)] at 5 uM incubated for 72 hrs by MTT assay (reference value: 789); assay type: cell-based

RatioGI50 [1]: 0.5
IC50 [2]: 1.73 µM
inhibition (INH) [3]: Active
RatioGI50 [5]: 7.1
IC50 [6]: 2.38 µM
RatioGI50 [7]: 32
RatioGI50 [11]: 4.5
RatioGI50 [12]: 4.1
RatioGI50 [13]: 20
inhibition (INH) [16]: Active
RatioGI50 [18]: 4.3
inhibition at 1 min, 10 µM (ABCB1 (P-gp)): ≥ 20%
RatioGI50 [19]: 179
Structure (SMILES): CC1CCc2c(sc3nc(-c4cccnc4)nc(N4CCN(C(C(N)=O)c5ccccc5)CC4)c23)C1 (stereo not given)
GI50 at 72 h [4]: 24.6 µM
GI50 at 72 h [8]: 25 µM
GI50 at 72 h [9]: 47 µM
GI50 at 72 h [10]: 27 µM
GI50 at 72 h [14]: 42.4 µM
GI50 at 72 h [15]: 57.8 µM
GI50 at 72 h [17]: 25.8 µM
